The values below come from ChEMBL document CHEMBL1275580, “Antifungal susceptibilities among different serotypes of Cryptococcus gattii and Cryptococcus neoformans” (2009).

≈ marks a conversion by molar mass, not a printed value.

Test [1] relates to Cryptococcus neoformans. Nature of the test: Antifungal activity against Cryptococcus neoformans serotype A after 72 hrs by broth microdilution method. It is filed as functional. The gist of the method: (§1)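 Isolates subcultured at least twice on Sabouraud dextrose agar; serotype assigned by multiplex PCR, species confirmed on canavanine-glycine-bromothymol blue medium. CLSI M27-A2 broth microdilution in RPMI 1640 buffered to pH 7.0 with MOPS, inoculum 0.5 × 10^3 to 2.5 × 10^3 cells/ml, 35°C. Final drug ranges were 0.015–8 or 0.25–64 μg/ml depending on agent. MIC read at 72 h as 50% turbidity reduction versus growth control, or as 100% inhibition for the polyene. C. krusei ATCC 6258 and C. parapsilosis ATCC 22019 served as QC strains.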
A general note: Broth dilution looks for growth in wells or tubes with falling amounts of substance.

Test [2] concerns Cryptococcus gattii species complex. Nature of the test: Antifungal activity against Cryptococcus gattii after 72 hrs by broth microdilution method. It is filed as functional, Cryptococcus bacillisporus. The gist of the method:
(§2)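 Isolates subcultured at least twice on Sabouraud dextrose agar; serotype by multiplex PCR, species confirmed on canavanine-glycine-bromothymol blue medium. CLSI M27-A2 broth microdilution in RPMI 1640 with MOPS, pH 7.0. Inoculum 0.5–2.5 × 10^3 cells/ml, 35°C. Final drug range 0.015–8 or 0.25–64 μg/ml. MIC at 72 h read as 50% turbidity reduction versus growth control, or 100% inhibition for the polyene.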

In test [3] the test system is Cryptococcus neoformans. Nature of the test: Antifungal activity against Cryptococcus neoformans after 72 hrs by broth microdilution method. The class given is functional. In outline:
as §1

Test [4] deals with Cryptococcus neoformans. Nature of the test: Antifungal activity against Cryptococcus neoformans serotype D after 72 hrs by broth microdilution method. The class given is functional. The gist of the method:
as §1

For test [5], the system named is Cryptococcus gattii species complex. Nature of the test: Antifungal activity against Cryptococcus gattii serotype B after 72 hrs by broth microdilution method. It is filed as functional, Cryptococcus bacillisporus. In outline: as §2
For test [6] the test system is unchanged. Nature of the test: Antifungal activity against Cryptococcus gattii serotype C after 72 hrs by broth microdilution method. The class given is functional, Cryptococcus bacillisporus. The gist of the method:
as §2

For test [7], the system named is Cryptococcus neoformans. Nature of the test: Antifungal activity against Cryptococcus neoformans serotype AD after 72 hrs by broth microdilution method. It is filed as functional. In outline: as §1

As for `Nc1nc(=O)[nH]cc1F` [FLUCYTOSINE], the MIC50 (as a rule, an inhibitory concentration at the 50% level, which refers to growth in some studies and to a panel of isolates in others) in the test on Cryptococcus neoformans [1] was determined as 4 µg/mL (≈ 31 µM); in test [2] it was 2 µg/mL (≈ 15.5 µM); against Cryptococcus neoformans [3], 4 µg/mL (≈ 31 µM); against Cryptococcus neoformans [4], 4 µg/mL (≈ 31 µM); in test [5], 2 µg/mL (≈ 15.5 µM); in test [6], 2 µg/mL (≈ 15.5 µM). In the test with Cryptococcus neoformans [7], this compound registered an MIC50 of 4 µg/mL (≈ 31 µM). For the same compound, the MIC90 (in general, the lowest concentration that inhibits either 90% of growth or 90% of the strains tested, depending on the study) against Cryptococcus neoformans [1] is 4 µg/mL (≈ 31 µM); in test [2] it was 8 µg/mL (≈ 62 µM); with Cryptococcus neoformans [3] it was 8 µg/mL (≈ 62 µM); in the test on Cryptococcus neoformans [4], 8 µg/mL (≈ 62 µM); in test [5] it was 4 µg/mL (≈ 31 µM); in test [6] it was 8 µg/mL (≈ 62 µM). The MIC90 against Cryptococcus neoformans [7] was determined as 8 µg/mL (≈ 62 µM).

Regarding `C[C@@H](c1ncncc1F)[C@](O)(Cn1cncn1)c1ccc(F)cc1F` [VORICONAZOLE], the MIC50 worked out at 0.06 µg/mL (≈ 0.172 µM) against Cryptococcus neoformans [1]; 0.125 µg/mL (≈ 0.358 µM) in test [2]; 0.06 µg/mL (≈ 0.172 µM) with Cryptococcus neoformans [3]; 0.03 µg/mL (≈ 0.0859 µM) in the test with Cryptococcus neoformans [4]; 0.125 µg/mL (≈ 0.358 µM) in test [5]; 0.125 µg/mL (≈ 0.358 µM) in test [6]. The MIC50 against Cryptococcus neoformans [7] amounted to 0.06 µg/mL (≈ 0.172 µM). For the same compound, the MIC90 (in the test with Cryptococcus neoformans [1]; in test [2]; in the test on Cryptococcus neoformans [3]; in the test with Cryptococcus neoformans [4]; in test [5]; in test [6]) was 0.25 µg/mL (≈ 0.716 µM) in each case. Moreover, the MIC90 against Cryptococcus neoformans [7] stood at 0.125 µg/mL (≈ 0.358 µM).

As to `C[C@@H]1[C@H](O)[C@@H](C)/C=C/C=C/C=C/C=C/C=C/C=C/C=C/[C@H](O[C@@H]2O[C@H](C)[C@@H](O)[C@H](N)[C@@H]2O)C[C@@H]2O[C@](O)(C[C@@H](O)C[C@@H](O)[C@H](O)CC[C@@H](O)C[C@@H](O)CC(=O)O[C@H]1C)C[C@H](O)[C@H]2C(=O)O` [AMPHOTERICIN B], the MIC50 (against Cryptococcus neoformans [1]; in test [2]; with Cryptococcus neoformans [3]; in test [5]; in test [6]; with Cryptococcus neoformans [7]) was 0.25 µg/mL (≈ 0.271 µM) each time. Moreover, the MIC90 against Cryptococcus neoformans [1] was 0.5 µg/mL (≈ 0.541 µM); in test [2], 0.25 µg/mL (≈ 0.271 µM); against Cryptococcus neoformans [3], 0.5 µg/mL (≈ 0.541 µM); in test [5], 0.25 µg/mL (≈ 0.271 µM); in test [6] it was 0.5 µg/mL (≈ 0.541 µM); in the test on Cryptococcus neoformans [7], 0.25 µg/mL (≈ 0.271 µM).

In the case of `OC(Cn1cncn1)(Cn1cncn1)c1ccc(F)cc1F` [FLUCONAZOLE], the MIC50 (in the test with Cryptococcus neoformans [1]; in test [2]; with Cryptococcus neoformans [3]; in test [5]; in test [6]; with Cryptococcus neoformans [7]) was 2 µg/mL (≈ 6.53 µM) in each case. For the same compound, the MIC90 against Cryptococcus neoformans [1] was found to be 4 µg/mL (≈ 13.1 µM); in test [2], 8 µg/mL (≈ 26.1 µM); against Cryptococcus neoformans [3], 4 µg/mL (≈ 13.1 µM); in test [5], 8 µg/mL (≈ 26.1 µM); in test [6], 4 µg/mL (≈ 13.1 µM); against Cryptococcus neoformans [7], 4 µg/mL (≈ 13.1 µM).

Regarding `CC[C@@H]([C@H](C)O)n1ncn(-c2ccc(N3CCN(c4ccc(OC[C@@H]5CO[C@@](Cn6cncn6)(c6ccc(F)cc6F)C5)cc4)CC3)cc2)c1=O` [POSACONAZOLE], the MIC50 is 0.06 µg/mL (≈ 0.0856 µM) in the test with Cryptococcus neoformans [1]; 0.03 µg/mL (≈ 0.0428 µM) in test [2]; 0.03 µg/mL (≈ 0.0428 µM) against Cryptococcus neoformans [3]; below 0.015 µg/mL against Cryptococcus neoformans [4]; 0.03 µg/mL (≈ 0.0428 µM) in test [5]; 0.03 µg/mL (≈ 0.0428 µM) in test [6]. For the same compound, the MIC50 against Cryptococcus neoformans [7] came out at 0.03 µg/mL (≈ 0.0428 µM). In addition, the MIC90 with Cryptococcus neoformans [1] is 0.25 µg/mL (≈ 0.357 µM); in test [2] it was 0.125 µg/mL (≈ 0.178 µM); in the test on Cryptococcus neoformans [3] it was 0.06 µg/mL (≈ 0.0856 µM); with Cryptococcus neoformans [4], 0.06 µg/mL (≈ 0.0856 µM); in test [5], 0.125 µg/mL (≈ 0.178 µM); in test [6] it was 0.06 µg/mL (≈ 0.0856 µM). Besides, the MIC90 in the test with Cryptococcus neoformans [7] was found to be 0.06 µg/mL (≈ 0.0856 µM). Also, in the test with Cryptococcus neoformans [4], the MIC – broadly, the smallest concentration in the dilution series that meets the test's criterion for growth inhibition – was below 0.015 µg/mL.

Take `C[C@@H](c1nc(-c2ccc(C#N)cc2)cs1)[C@](O)(Cn1cncn1)c1cc(F)ccc1F` [ISAVUCONAZOLE]: the MIC50 is 0.03 µg/mL (≈ 0.0686 µM) with Cryptococcus neoformans [1]; 0.03 µg/mL (≈ 0.0686 µM) in test [2]; below 0.015 µg/mL against Cryptococcus neoformans [3]; below 0.015 µg/mL against Cryptococcus neoformans [4]; 0.03 µg/mL (≈ 0.0686 µM) in test [5]; below 0.015 µg/mL in test [6]. The same compound gave an MIC50 in the test with Cryptococcus neoformans [7] below 0.015 µg/mL. The MIC90 with Cryptococcus neoformans [1] was found to be 0.125 µg/mL (≈ 0.286 µM); in test [2] it was 0.06 µg/mL (≈ 0.137 µM); against Cryptococcus neoformans [3] it was 0.06 µg/mL (≈ 0.137 µM); in the test with Cryptococcus neoformans [4], 0.03 µg/mL (≈ 0.0686 µM); in test [5] it was 0.06 µg/mL (≈ 0.137 µM); in test [6] it was 0.03 µg/mL (≈ 0.0686 µM). In addition, the MIC90 in the test with Cryptococcus neoformans [7] came out at 0.03 µg/mL (≈ 0.0686 µM). For the same compound, the MIC (against Cryptococcus neoformans [3]; with Cryptococcus neoformans [4]; in test [6]; against Cryptococcus neoformans [7]) was below 0.015 µg/mL each time.
